The text below walks through data of ChEMBL document CHEMBL2203119, “Synthesis of retinoid enhancers based on 2-aminobenzothiazoles for anti-cancer therapy” (Bioorg Med Chem, 2012).

A short description of data set [1]: Anticancer activity against human BE(2)-C cells transfected with pMEP4 empty vector assessed as reduction of cell viability at 20 uM after 72 hrs by Alamar blue assay. The data set is classed as functional. The method in brief: (§1)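 BE(2)-C neuroblastoma cells stably carrying RARβ cDNA in pMEP4 episomal vector, or empty pMEP4, in DMEM with L-glutamine and 10% FCS at 37 °C, 5% CO2. Cells attached 24 h in 96-well plates, then treated 72 h. Alamar blue absorbance at 570 nm, viability expressed as percentage of negative control.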

Data set [2] in a line: Anticancer activity against human BE(2)-C cells transfected with full-length human cloned RARbeta2 expressing pMEP4 vector assessed as reduction of cell viability at 20 uM after 72 hrs by Alamar blue assay. It counts as functional. The gist of the method:
as §1

Data set [3] is described as follows: Anticancer activity against human BE(2)-C cells transfected with full-length human cloned RARbeta2 expressing pMEP4 vector assessed as reduction of cell viability at 5 uM after 96 hrs by Alamar blue assay relative to compound treated pMEP4 empty vector cloned cells. It counts as functional. The gist of the method: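 RARβ-pMEP4 and empty-vector BE(2)-C cells attached 24 h in 96-well plates, then exposed to ligand at 5 μM for 96 h. Alamar blue absorbance read at 570 nm. Viability of RARβ-transfected cells expressed relative to empty-vector cells. Mean ± SEM from at least three replicates.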

A short description of data set [4]: Cytotoxicity against human MRC5 cells assessed as reduction of cell viability at 1 uM after 96 hrs by alamar blue assay. It counts as cell-based. Conditions: read-out: INH. The gist of the method:
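MRC-5 cells attached 24 h in 96-well plates, exposed to compound at 1 μM for 96 h. Viability by Alamar blue absorbance at 570 nm versus DMSO (0.5%) control.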

Data set [5] in a line: Upregulation of RARbeta2 mRNA expression in human BE(2)-C cells transfected with full-length human cloned RARbeta2 expressing pMEP4 vector at 10 uM after 24 hrs by quantitative real time PCR analysis relative to control. It counts as functional, cell-based. The gist of the method: (§2)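 RARβ-pMEP4 BE(2)-C cells attached 24 h in duplicate wells of 6-well plates, then exposed 24 h to compound (1 or 10 μM), 13-cis-retinoic acid (10 μM), AC261066 (10 nM) or DMSO (0.05%). Total RNA isolated, RARβ2 mRNA quantified by real-time PCR as fold change versus control.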

A short description of data set [6]: Upregulation of RARbeta2 mRNA expression in human BE(2)-C cells transfected with full-length human cloned RARbeta2 expressing pMEP4 vector at 10 nM after 24 hrs by quantitative real time PCR analysis relative to control. It counts as functional, cell-based. The gist of the method:
as §2

Data set [7] deals with SH-SY5Y. The data set can be described thus: Anticancer activity against retinoid-sensitive human SH-SY5Y cells assessed as reduction of cell viability at 10 uM after 96 hrs by alamar blue assay. It counts as functional. The gist of the method:
(§3)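 Alamar blue (resazurin) viability assay in SH-SY5Y or MDA-MB-231 cells grown in DMEM/L-glutamine/10% FCS, 37 °C, 5% CO2. After 24 h attachment in 6 replicate wells, cells were continuously exposed to serial dilutions for 96 h. Absorbance at 570 nm was read at 0 h and 5 h after reagent addition. Viability is % of matched 0.5% DMSO controls; mean ± SEM, three independent experiments.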

The subject of data set [8] is SH-SY5Y. Put plainly: Anticancer activity against retinoid-sensitive human SH-SY5Y cells assessed as reduction of cell viability at 20 uM after 96 hrs by alamar blue assay. The data set is classed as functional. The gist of the method: as §3
Data set [9] has as its system MDA-MB-231. Put plainly: Anticancer activity against retinoid-resistant human MDA-MB-231 cells assessed as reduction of cell viability at 20 uM after 96 hrs by alamar blue assay. Conditions: MDA-MB-231, 96 h. It counts as functional. The gist of the method:
as §3

In data set [10] the test system is SH-SY5Y. The data set can be described thus: Anticancer activity against retinoid-sensitive human SH-SY5Y cells assessed as cell viability at 0.01 to 100 uM after 96 hrs by alamar blue assay. The data set is classed as functional, cell-based. The method in brief:
as §3

Data set [11] in a line: Anticancer activity against human BE(2)-C cells transfected with pMEP4 empty vector assessed as reduction of cell viability at 10 uM after 72 hrs by Alamar blue assay. The data set is classed as functional. The gist of the method:
as §1

Data set [12] can be described thus: Anticancer activity against human BE(2)-C cells transfected with full-length human cloned RARbeta2 expressing pMEP4 vector assessed as reduction of cell viability at 10 uM after 72 hrs by Alamar blue assay. It counts as functional. The gist of the method:
as §1

For data set [13], the system named is SH-SY5Y. The data set can be described thus: Anticancer activity against retinoid-sensitive human SH-SY5Y cells assessed as reduction of cell viability at 1 uM after 96 hrs by alamar blue assay. It counts as functional. The method in brief:
as §3

The nature of data set [14]: Anticancer activity against human BE(2)-C cells transfected with full-length human cloned RARbeta2 expressing pMEP4 vector assessed as reduction of cell viability at 1 uM after 72 hrs by Alamar blue assay. It counts as functional. The gist of the method:
as §1

For data set [15], the system named is MDA-MB-231. The data set can be described thus: Anticancer activity against retinoid-resistant human MDA-MB-231 cells assessed as reduction of cell viability at 1 uM after 96 hrs by alamar blue assay. The data set is classed as functional. Conditions: MDA-MB-231, 96 h. The gist of the method: as §3
The nature of data set [16]: Anticancer activity against human BE(2)-C cells transfected with pMEP4 empty vector assessed as reduction of cell viability at 1 uM after 72 hrs by Alamar blue assay. The data set is classed as functional. The method in brief: as §1
A short description of data set [17]: Upregulation of RARbeta2 mRNA expression in human BE(2)-C cells transfected with full-length human cloned RARbeta2 expressing pMEP4 vector at 1 uM after 24 hrs by quantitative real time PCR analysis relative to control. The data set is classed as functional, cell-based. The method in brief: as §2
The subject of data set [18] is SH-SY5Y. The data set can be described thus: Anticancer activity against retinoid-sensitive human SH-SY5Y cells assessed as reduction of cell viability at 0.1 uM after 96 hrs by alamar blue assay. It counts as functional. The method in brief: as §3

Active and inactive are the calls of the source. The calls are words filed in the database; no cut-off is given here.

On to `O=C(Cc1c[nH]c2ccccc12)Nc1nc2ccc(Cl)cc2s1`, for which the inhibition at 20 µM in data set [1] amounted to 43%; in data set [2], 48%. Turning to `Cc1ccc(NC(=O)c2cc3c(C)nn(CC(C)C)c3s2)c(O)c1`, the inhibition at 5 µM in data set [3] turned out to be 20%. Turning to `CC1=C(/C=C/C(C)=C/C=C/C(C)=C\C(=O)O)C(C)(C)CCC1` [ISOTRETINOIN], the cytotoxicity at 96 h, 1 µM in [4] was found to be 10%. In addition, in data set [5], the fold change (FC) was 9.3.

Turning to `CC1(C)Cc2cccc(OCc3nnc(-c4ccccc4)o3)c2O1`, in [3], the inhibition at 5 µM is 20%. In [6], `CCCCOCCOc1nc(-c2ccc(C(=O)O)c(F)c2)sc1C` registered a fold change (FC) of 2.7. Regarding `Cc1cccc2sc(NC(=O)CNC(=O)Cc3ccccc3)nc12`, the inhibition at 5 µM in [3] is 20%. Still for that read-out and setting: for `Cn1cnnc1SCc1nnc(-c2ccc(Br)s2)o1` the value was 20%. In the case of `N[C@@H](Cc1ccccc1)C(=O)NCC(=O)Nc1nc2ccccc2s1`, in data set [7], the inhibition at 10 µM is 13%. Besides, the inhibition at 20 µM in data set [8] and in [9] was 50% in each case. Consider `Cc1cc(C(=O)CSc2nnnn2C2CC2)c(C)n1C1CC1`, for which the inhibition at 5 µM in data set [3] is 20%.

As to `CCOc1ccc2nc(NC(=O)Cc3c[nH]c4ccccc34)sc2c1`, the inhibition at 20 µM in [1] was found to be 29%; in [2], 39%. On to `Cc1nnc(SCc2nnc(-c3cccs3)o2)n1-c1ccccc1`, for which the inhibition at 5 µM in [3] was found to be 20%.

On to `Cc1nn(CC(C)C)c2sc(C(=O)Nc3nc4ccccc4[nH]3)cc12`, for which, in [3], the inhibition at 5 µM was 20%. As to `O=C(Nc1nc2ccccc2s1)C(=O)c1c[nH]c2ccccc12`, the result in data set [10] was inactive.

`O=C(CCSc1ccccc1)Nc1ccc(-c2cn3ccsc3n2)cc1`: the inhibition at 5 µM in data set [3] was determined as 20%. Regarding `O=C(CCc1c[nH]c2ccccc12)Nc1nc2ccccc2s1`, the Activity worked out at 38% in [11] and 53% in data set [12]. In data set [5], the fold change (FC) stood at 1.5. Consider `O=C(Cc1c[nH]c2ccccc12)Nc1nc2ccccc2s1`, for which the inhibition at 1 µM in data set [13] is 55%; in data set [14], 50%; in data set [15], 58%; in [16] it was 38%. Moreover, the cytotoxicity at 96 h, 1 µM in data set [4] came out at 20%. For the same compound, in data set [17], the fold change (FC) worked out at 2.1. Further, in data set [18], the inhibition at 0.1 µM was determined as 12%.
